Source: ChEMBL document CHEMBL3585289, “Potent and Selective Amidopyrazole Inhibitors of IRAK4 That Are Efficacious in a Rodent Model of Inflammation” (ACS Med Chem Lett, 2015)
Values after ≈ are worked out from the molar mass of the structure shown. Active and inactive are the calls of the source. The calls are words filed in the database; no cut-off is given here.

Key:
[1] = biological target: T1, Interleukin-1 receptor-associated kinase 4 (Homo sapiens, UniProt Q9NWZ3); assay: biochemical
T1 sequence (Q9NWZ3 whole entry): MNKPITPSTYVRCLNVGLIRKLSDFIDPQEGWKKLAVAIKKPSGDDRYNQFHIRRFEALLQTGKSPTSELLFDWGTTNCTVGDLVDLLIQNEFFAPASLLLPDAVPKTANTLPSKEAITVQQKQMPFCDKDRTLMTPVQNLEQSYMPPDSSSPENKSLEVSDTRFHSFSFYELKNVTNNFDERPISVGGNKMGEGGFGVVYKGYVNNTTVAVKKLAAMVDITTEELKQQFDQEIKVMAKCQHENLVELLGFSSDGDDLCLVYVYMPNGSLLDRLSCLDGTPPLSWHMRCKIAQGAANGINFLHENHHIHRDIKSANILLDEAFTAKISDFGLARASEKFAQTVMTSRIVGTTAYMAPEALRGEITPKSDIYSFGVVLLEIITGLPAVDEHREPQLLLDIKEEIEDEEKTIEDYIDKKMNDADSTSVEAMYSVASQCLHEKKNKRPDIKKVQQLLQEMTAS

[2] = AUC (0 to 6 hrs) in Sprague-Dawley rat at 10 mg/kg, po administered as cassette dosing; format: ADME, organism-based; set-up: time < 6 hr, dose 10 mg/kg, route oral; settings: in vivo
[3] = Kinetic aqueous solubility of the compound in phosphate buffered saline at pH 7 at 25 degC after 24 hrs by HPLC/DAD method; format: physicochemical; settings: read-out: Kinetic_solubility
[4] = AUC (0 to 8 hrs) in Sprague-Dawley rat at 10 mg/kg, po administered as cassette dosing; format: ADME, organism-based; set-up: dose 10 mg/kg, time < 8 hr, route oral; settings: in vivo
[5] = biological target: Misshapen-like kinase 1 (Homo sapiens) (UniProt Q8N4C8); assay: Inhibition of recombinant human MINK1 at 10 uM relative to control
Chain of Misshapen-like kinase 1 (Homo sapiens) (Q8N4C8 whole entry, looked up): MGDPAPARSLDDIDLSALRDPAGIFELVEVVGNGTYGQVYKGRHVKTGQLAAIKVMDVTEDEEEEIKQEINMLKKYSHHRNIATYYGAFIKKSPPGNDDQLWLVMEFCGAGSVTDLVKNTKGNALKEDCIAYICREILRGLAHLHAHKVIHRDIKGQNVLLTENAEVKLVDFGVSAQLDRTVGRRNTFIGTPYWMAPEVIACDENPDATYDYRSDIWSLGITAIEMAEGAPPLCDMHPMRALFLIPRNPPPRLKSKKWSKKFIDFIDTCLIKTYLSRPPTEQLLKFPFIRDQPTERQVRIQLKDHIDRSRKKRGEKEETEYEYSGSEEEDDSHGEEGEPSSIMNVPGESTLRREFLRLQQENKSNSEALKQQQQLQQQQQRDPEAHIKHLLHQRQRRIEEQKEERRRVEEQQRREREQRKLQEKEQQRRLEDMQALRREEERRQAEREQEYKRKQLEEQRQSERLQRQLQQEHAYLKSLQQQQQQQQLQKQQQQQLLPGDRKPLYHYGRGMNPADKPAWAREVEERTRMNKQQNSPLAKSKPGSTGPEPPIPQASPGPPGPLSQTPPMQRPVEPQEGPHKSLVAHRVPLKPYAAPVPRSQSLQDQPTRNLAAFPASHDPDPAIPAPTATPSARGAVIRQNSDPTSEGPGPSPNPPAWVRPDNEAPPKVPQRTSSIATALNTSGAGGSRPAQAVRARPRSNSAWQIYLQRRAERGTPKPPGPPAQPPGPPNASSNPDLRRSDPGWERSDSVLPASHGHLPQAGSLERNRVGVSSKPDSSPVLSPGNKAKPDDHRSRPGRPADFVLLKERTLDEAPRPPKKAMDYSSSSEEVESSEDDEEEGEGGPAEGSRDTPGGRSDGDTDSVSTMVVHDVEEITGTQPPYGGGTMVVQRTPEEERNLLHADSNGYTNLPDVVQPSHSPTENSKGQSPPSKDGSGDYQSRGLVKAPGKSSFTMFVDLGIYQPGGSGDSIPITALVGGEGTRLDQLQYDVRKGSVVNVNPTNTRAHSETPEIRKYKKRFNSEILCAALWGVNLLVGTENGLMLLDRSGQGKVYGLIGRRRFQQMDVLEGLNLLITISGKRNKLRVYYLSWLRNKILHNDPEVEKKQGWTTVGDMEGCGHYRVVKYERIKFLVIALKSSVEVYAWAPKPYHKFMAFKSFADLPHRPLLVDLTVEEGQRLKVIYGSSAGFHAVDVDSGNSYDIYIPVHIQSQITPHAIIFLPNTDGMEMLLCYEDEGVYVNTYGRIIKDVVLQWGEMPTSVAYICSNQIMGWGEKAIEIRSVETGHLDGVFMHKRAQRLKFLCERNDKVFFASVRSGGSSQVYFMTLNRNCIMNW

[6] = biological target: T2, Interleukin-1 receptor-associated kinase 4 (Homo sapiens) (UniProt Q9NWZ3); assay: Inhibition of recombinant human IRAK4 at 10 uM relative to control
T2 sequence (whole entry): T1 sequence (Q9NWZ3 whole entry)

Rattus norvegicus [7] = assay: Antiinflammatory activity in Lewis rat peritonitis model assessed as reduction of TLR2 agonist PAM2CSK4-induced IL-6 production in plasma at 100 mg/kg, po administered 1 hr prior to PAM2CSK4 challenge measured after 3 hrs relative to vehicle-treated control; format: functional; set-up: scale not given: the % may be the effect or the level left
How it was run: (§1)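 Female Lewis rats (n = 9) dosed by oral gavage at 100 mg/kg. One hour later, TLR2 agonist PAM2CSK4 injected intraperitoneally. Plasma collected 3 h after injection for cytokine levels and drug exposure. Cytokines expressed relative to a vehicle-only group.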

Rattus norvegicus [8] = assay: Antiinflammatory activity in Lewis rat peritonitis model assessed as reduction of TLR2 agonist PAM2CSK4-induced TNF-alpha production in plasma at 100 mg/kg, po administered 1 hr prior to PAM2CSK4 challenge measured after 3 hrs relative to vehicle-treated control; format: functional; set-up: scale not given: the % may be the effect or the level left
How it was run: as §1

Rattus norvegicus [9] = assay: Antiinflammatory activity in Lewis rat peritonitis model assessed as reduction of TLR2 agonist PAM2CSK4-induced IL-8 production in plasma at 100 mg/kg, po administered 1 hr prior to PAM2CSK4 challenge measured after 3 hrs relative to vehicle-treated control; format: functional; set-up: scale not given: the % may be the effect or the level left
How it was run: as §1

[10] = AUC (0 to 8 hrs) in Sprague-Dawley rat at 2 mg/kg, iv; format: ADME, organism-based; set-up: dose 2 mg/kg, time < 8 hr, route intravenous; settings: in vivo
[11] = AUC (0 to 24 hrs) in mouse at 5 mg/kg, po; format: ADME, organism-based; set-up: dose 5 mg/kg, time < 24 hr, route oral; settings: in vivo
Pgp [12] = assay: Activity at rat Pgp assessed as apparent permeability by cell-based assay; format: ADME; settings: not told
[13] = biological target: T1, Interleukin-1 receptor-associated kinase 4; assay: Inhibition of IRAK4 in human THP1-XBlue cells assessed as suppression of TLR4 agonist LPS-induced activation of NF-kappaB preincubated for 1 hr followed by LPS challenge measured after 5 hrs by secreted embryonic alkaline phosphatase reporter gene assay; format: cell-based, THP-1
Rattus norvegicus [14] = assay: Antiinflammatory activity in Lewis rat peritonitis model assessed as reduction of TLR2 agonist PAM2CSK4-induced IL-1beta production in plasma at 100 mg/kg, po administered 1 hr prior to PAM2CSK4 challenge measured after 3 hrs relative to vehicle-treated control; format: functional; set-up: scale not given: the % may be the effect or the level left
How it was run: as §1

Rattus norvegicus [15] = assay: Antiinflammatory activity in Lewis rat peritonitis model assessed as reduction of TLR2 agonist PAM2CSK4-induced IFN-gamma production in plasma at 100 mg/kg, po administered 1 hr prior to PAM2CSK4 challenge measured after 3 hrs relative to vehicle-treated control; format: functional; set-up: scale not given: the % may be the effect or the level left
How it was run: as §1

[16] = Fraction unbound in rat plasma at 10 uM after 6 hrs by dialysis method; format: ADME, cell-free
[17] = Oral bioavailability in Sprague-Dawley rat at 10 mg/kg administered as cassette dosing; format: ADME, organism-based; settings: in vivo
[18] = biological target: T2, Interleukin-1 receptor-associated kinase 4 (Homo sapiens); settings: 1 uM
Mus musculus [19] = assay: Antiinflammatory activity in CIA-MAB-50-induced BALB/c mouse arthritis model assessed as decrease in LPS-induced paw size at 100 mg/kg, po qd administered on day 3 to 10 post LPS challenge measured on day 10 relative to vehicle-treated control; format: functional, organism-based
How it was run: (§2)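 BALB/c female mice given arthritogenic monoclonal antibody CIA-MAB-50 (2.5 mg) on day 0, then LPS booster (25 μg i.p.) on day 3. Oral gavage once daily on days 3–10; vehicle group received methylcellulose. Paw size measured on days 0, 3, 6, 8 and 10. Study ended on day 10, and day-10 paw size was compared with vehicle.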

[20] = Drug metabolism in rat hepatocytes assessed as monooxidized metabolite formation; format: ADME, cell-based, Hepatocyte
Mus musculus [21] = assay: Antiinflammatory activity in CIA-MAB-50-induced BALB/c mouse arthritis model assessed as decrease in LPS-induced paw size at 2 mg/kg, po qd administered on day 3 to 10 post LPS challenge measured on day 10 relative to vehicle-treated control; format: functional, organism-based
How it was run: as §2

[22] = biological target: BDNF/NT-3 growth factors receptor (Homo sapiens) (UniProt Q16620); assay: Inhibition of recombinant human TRKB at 10 uM relative to control
Chain of BDNF/NT-3 growth factors receptor (Homo sapiens) (Q16620 32-822 limits assumed): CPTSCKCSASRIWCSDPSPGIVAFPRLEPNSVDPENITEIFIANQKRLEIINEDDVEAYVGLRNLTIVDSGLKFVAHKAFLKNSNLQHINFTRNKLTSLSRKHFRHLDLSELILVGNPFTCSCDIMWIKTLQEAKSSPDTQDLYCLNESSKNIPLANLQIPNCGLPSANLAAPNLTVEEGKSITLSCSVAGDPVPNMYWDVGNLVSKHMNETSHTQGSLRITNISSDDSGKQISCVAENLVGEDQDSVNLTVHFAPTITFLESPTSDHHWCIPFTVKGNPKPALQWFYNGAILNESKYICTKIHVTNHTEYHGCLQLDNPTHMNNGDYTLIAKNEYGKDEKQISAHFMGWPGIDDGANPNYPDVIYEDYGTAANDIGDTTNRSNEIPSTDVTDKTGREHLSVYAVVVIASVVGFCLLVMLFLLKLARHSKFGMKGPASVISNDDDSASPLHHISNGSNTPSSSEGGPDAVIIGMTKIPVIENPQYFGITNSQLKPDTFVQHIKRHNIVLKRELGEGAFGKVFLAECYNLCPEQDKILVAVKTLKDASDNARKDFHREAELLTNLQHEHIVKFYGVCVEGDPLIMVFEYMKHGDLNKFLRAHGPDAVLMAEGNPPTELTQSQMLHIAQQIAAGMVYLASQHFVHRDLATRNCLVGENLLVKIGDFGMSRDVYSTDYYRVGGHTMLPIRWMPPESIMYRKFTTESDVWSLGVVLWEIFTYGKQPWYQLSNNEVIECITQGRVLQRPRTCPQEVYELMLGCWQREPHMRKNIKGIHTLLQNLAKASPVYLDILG

Pgp [23] = assay: Apparent permeability across pig LLC-PK1 cells expressing human or mouse Pgp; format: ADME, cell-based, Sus scrofa
[24] = Plasma concentration in PAM2CSK4 challenged Lewis rat peritonitis model at 100 mg/kg, po administered 1 hr prior to PAM2CSK4 challenge measured after 3 hrs; format: ADME, organism-based
How it was run: as §1

Structure (SMILES) | IC50 [1] [nM] | AUC(0-t) at 6 h [2] [µM·h] | solubility kinetic at 24 h [3] [µM] | also measured
CS(=O)(=O)N1CCC(c2cc(NC(=O)c3cnn4cccnc34)n(-c3ccccc3)n2)CC1 | 280 |  |  | 
CC(=O)N1CCC(c2cc(NC(=O)c3cnn4cccnc34)n(-c3ccc(C)cc3)n2)CC1 | 180 | 0.71 | 163 (≈ 72.3 µg/mL) | 
CS(=O)(=O)N1CCC(c2cc(NC(=O)c3cnn4cccnc34)n(-c3ccc(C4CC4)cn3)n2)CC1 | 20 |  |  | AUC(0-t) at 8 h [4]: 1.9 µM·h
COc1ccc(-c2cc(NC(=O)c3cnn4cccnc34)n(-c3ccc(C)cc3)n2)cc1 | 170 |  | < 2 | inhibition [5]: > 80%; inhibition [6]: > 80%
Cc1ccc(-n2nc(C3CCN(C)CC3)cc2NC(=O)c2cnn3cccnc23)cc1 | 150 |  | 165 (≈ 68.6 µg/mL) | 
Cc1ccc(-n2nc(N3CCN(C)CC3)cc2NC(=O)c2cnn3cccnc23)nc1 | 5 |  |  | Activity (Rattus norvegicus [7]): 85%; AUC(0-t) at 8 h [4]: 1.7 µM·h; Activity (Rattus norvegicus [8]): 32%; Activity (Rattus norvegicus [9]): 34%; AUC(0-t) at 8 h [10]: 1.29 µM·h; AUC(0-t) at 24 h [11]: 2.3 µM·h; Papp (Pgp [12]): 32 ×10⁻⁶ cm/s; IC50 [13]: 83 nM; Activity (Rattus norvegicus [14]): 28%; Activity (Rattus norvegicus [15]): 30%; fraction unbound at 6 h, 10 µM [16]: 0.21; bioavailability [17]: 28%; inhibition [18]: > 80%; Activity (Mus musculus [19]): Active
COc1ccc(-c2cc(NC(=O)c3cnn4cccnc34)n(-c3ccc(C)cc3)n2)cc1OC | 44 |  | < 2 | Drug metabolism [20]: metabolite_detected
Cc1ccc(-n2nc(C3CCN(C(C)C)CC3)cc2NC(=O)c2cnn3cccnc23)nc1 | 7 |  |  | 
COc1ccc(-c2cc(NC(=O)c3cnn4cccnc34)n(-c3ccc(C)cc3)n2)cn1 | 310 |  | 3 (≈ 1.28 µg/mL) | 
C[C@@H]1C[C@H]2[C@@H]3CCC4=CC(=O)C=C[C@]4(C)[C@@]3(F)[C@@H](O)C[C@]2(C)[C@@]1(O)C(=O)CO |  |  |  | Activity (Mus musculus [21]): Active
CS(=O)(=O)N1CCC(c2cc(NC(=O)c3cnn4cccnc34)n(-c3ccc(C4CC4)cc3)n2)CC1 | 59 | 5.26 |  | 
Cc1ccc(-n2nc(C3CCN(C(C)C)CC3)cc2NC(=O)c2cnn3cccnc23)cc1 | 47 | 0.28 | 170 (≈ 75.4 µg/mL) | 
Cc1ccc(-n2nc(C3CCNCC3)cc2NC(=O)c2cnn3cccnc23)cc1 | 80 |  | 172 (≈ 69.1 µg/mL) | 
Cc1ccc(-n2nc(C3CCN(C(N)=O)CC3)cc2NC(=O)c2cnn3cccnc23)cc1 | 220 |  |  | 
Cc1ccc(-n2nc(N3CCN(S(C)(=O)=O)CC3)cc2NC(=O)c2cnn3cccnc23)nc1 | 2 |  |  | AUC(0-t) at 8 h [4]: 8.9 µM·h
CS(=O)(=O)N1CCC(c2cc(NC(=O)c3cnn4cccnc34)n(-c3ccc(C4CC4)cc3F)n2)CC1 | 85 |  |  | 
Cc1ccc(-n2nc(C3CCN(S(C)(=O)=O)CC3)cc2NC(=O)c2cnn3cccnc23)nc1 | 27 |  |  | AUC(0-t) at 8 h [4]: 0.045 µM·h; inhibition [6]: > 80%
Cc1ccc(-n2nc(C3CCCCC3)cc2NC(=O)c2cnn3cccnc23)cc1 | 2400 |  | < 2 | 
Cc1ccc(-n2nc(-c3ccccc3)cc2NC(=O)c2cnn3cccnc23)cc1 | 690 |  | < 3 | 
Cc1ccc(-n2nc(C3CCN(S(C)(=O)=O)CC3)cc2NC(=O)c2cnn3cccnc23)c(F)c1 | 40 | 11.8 |  | 
Cc1ccc(-n2nc(C3CCN(S(C)(=O)=O)CC3)cc2NC(=O)c2cnn3cccnc23)cc1 | 67 | 19.3 | < 2 | Activity (Rattus norvegicus [7]): inactive; Activity (Rattus norvegicus [8]): 21%; inhibition [22]: > 80%; Papp (Pgp [23]): 31 ×10⁻⁶ cm/s; IC50 [13]: 2400 nM; Activity (Rattus norvegicus [14]): 28%; Activity (Rattus norvegicus [15]): inactive; inhibition [6]: > 80%; concentration at 3 h [24]: 2660 nM
COc1cc(-c2cc(NC(=O)c3cnn4cccnc34)n(-c3ccc(C)cc3)n2)ccn1 | 390 | 1.39 | < 2 | 
CC(C)N1CCC(c2cc(NC(=O)c3cnn4cccnc34)n(-c3ccc(C4CC4)cc3F)n2)CC1 | 13 |  |  | AUC(0-t) at 8 h [4]: 1.11 µM·h
Cc1ccc(-n2nc(C3CC3)cc2NC(=O)c2cnn3cccnc23)cc1 | 370 | 2.37 | 99 (≈ 35.5 µg/mL) | 
COc1ccc(-n2nc(C3CCN(S(C)(=O)=O)CC3)cc2NC(=O)c2cnn3cccnc23)cc1 | 71 | 0.43 |  | 
Cc1cnc(-n2nc(C3CCN(S(C)(=O)=O)CC3)cc2NC(=O)c2cnn3cccnc23)nc1 | 180 |  |  | 
Cc1cccc(-n2nc(C3CCN(S(C)(=O)=O)CC3)cc2NC(=O)c2cnn3cccnc23)c1 | 2100 |  |  | 
Cc1ccc(-n2nc(C3CCOCC3)cc2NC(=O)c2cnn3cccnc23)cc1 | 410 | 0.45 | 24 (≈ 9.66 µg/mL) | 
Cc1ccc(-n2nc(-c3ccncc3)cc2NC(=O)c2cnn3cccnc23)cc1 | 61 |  | < 2 | 
Cc1ccc(-n2nc(-c3cccnc3)cc2NC(=O)c2cnn3cccnc23)cc1 | 99 | 0.44 | < 2 | 
